Test results: ChEMBL document CHEMBL1140934, “Structure-activity relationships of antitubercular nitroimidazoles. 2. Determinants of aerobic activity and quantitative structure-activity relationships” (2009)
Converted amounts (≈) assume the structure as drawn.

Assays:
[1] = system: Mycobacterium tuberculosis; test: Antimycobacterial activity against wild type Mycobacterium tuberculosis H37Rv ATCC 27294 after 2 weeks; type: functional; details: 336 h
How it was run: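 M. tuberculosis H37Rv was grown in 7H9 with 0.05% Tween 80, 0.2% glycerol and ADC to OD650 0.2, then diluted 1:1000. It was added to 2-fold serial drug dilutions in the same medium (11 dilutions, 200 µM to 0.19 µM). Plates were incubated 2 weeks at 37°C and MIC99 read macroscopically. Three independent determinations.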

[2] = system: Mycobacterium tuberculosis; test: Antimycobacterial activity against wild type Mycobacterium tuberculosis H37Rv NRP-2 stage after 3 weeks under anaerobic condition; type: functional; details: 504 h
How it was run: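 H37Rv was anaerobically adapted from OD650 0.005 in glycerol-free Dubos broth, in sealed stirred tubes (head-space ratio 0.5) for 3 weeks at 37°C. Cultures were dispensed in an anaerobic chamber onto drug (2% DMSO final) and held anaerobically 7 days at 37°C. Cells were washed, 2-fold diluted and spotted on 7H11 agar for 3 weeks. MAC: 90% reduction in visible growth. Isoniazid and metronidazole controls; CFU counts corroborated.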

[3] = system: Mycobacterium tuberculosis; test: Ratio of Kcat/Km for Mycobacterium tuberculosis F420-dependent nitroreductase by Michaelis-Menten equation
How it was run: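 Buffer was 200 mM Tris pH 8.0 with 0.01% Triton X-100 and 20 µM H2F420. H2F420 was made with recombinant Mtb FGD1, which was then heat-inactivated (65°C, 10 min) and removed by ultrafiltration. F420 came from M. smegmatis.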

| Structure (SMILES) | MIC [1] [µM] | MBC [2] [µM] | kcat/Km [3] [M⁻¹ s⁻¹] |
| --- | --- | --- | --- |
| O=[N+]([O-])c1cn2c(n1)OC[C@@H](NCCc1ccc(OC(F)(F)F)cc1)C2 | 0.16 (≈ 0.0596 µg/mL) | 6.25 (≈ 2.33 µg/mL) | 1830 |
| O=[N+]([O-])c1cn2c(n1)OC[C@@H](NCc1ccc(OCc3ccccc3)cc1)C2 | 0.15 (≈ 0.0571 µg/mL) | 6.25 (≈ 2.38 µg/mL) | 3450 |
| O=[N+]([O-])c1cn2c(n1)[S+]([O-])C[C@@H](OCc1ccc(OC(F)(F)F)cc1)C2 (stereo partly drawn) | > 100 | 50 (≈ 19.6 µg/mL) |  |
| O=[N+]([O-])c1cn2c(n1)OC[C@@H](NCCCc1ccc(OC(F)(F)F)cc1)C2 | 0.078 (≈ 0.0301 µg/mL) | 3.12 (≈ 1.21 µg/mL) | 5120 |
| O=[N+]([O-])c1cn2c(n1)OC[C@@H](NCCCCCc1ccc(OC(F)(F)F)cc1)C2 | 0.078 (≈ 0.0323 µg/mL) | 6.25 (≈ 2.59 µg/mL) | 15200 |
| O=[N+]([O-])c1cn2c(n1)OC[C@@H](NCc1ccc(OCc3ccc(F)cc3)cc1)C2 | 0.2 (≈ 0.0797 µg/mL) | 2 (≈ 0.797 µg/mL) | 7530 |
| N[C@@H]1COc2nc([N+](=O)[O-])cn2C1 | > 100 | > 500 |  |
| CN1C[C@@H](OCc2ccc(OC(F)(F)F)cc2)Cn2cc([N+](=O)[O-])nc21 | 6.25 (≈ 2.33 µg/mL) | ≥ 100 | 1020 |
| O=CN1CC(OCc2ccc(OC(F)(F)F)cc2)Cn2cc([N+](=O)[O-])nc21 (single isomer, unassigned) | 3.2 (≈ 1.24 µg/mL) | 25 (≈ 9.66 µg/mL) | 1080 |
| O=C(COc1ccc(OC(F)(F)F)cc1)N[C@@H]1COc2nc([N+](=O)[O-])cn2C1 | 0.05 (≈ 0.0201 µg/mL) | 62.5 (≈ 25.1 µg/mL) | 283 |
| O=[N+]([O-])c1cn2c(n1)SC[C@H](OCc1ccc(OC(F)(F)F)cc1)C2 | 50 (≈ 18.8 µg/mL) | 50 (≈ 18.8 µg/mL) |  |
| O=[N+]([O-])c1cn2c(n1)CC[C@@H](OCc1ccc(OC(F)(F)F)cc1)C2 | 25 (≈ 8.93 µg/mL) | 250 (≈ 89.3 µg/mL) | 400 |
| CC(=O)N1CC(OCc2ccc(OC(F)(F)F)cc2)Cn2cc([N+](=O)[O-])nc21 (single isomer, unassigned) | 6.25 (≈ 2.5 µg/mL) | 31.2 (≈ 12.5 µg/mL) |  |
| O=[N+]([O-])c1cn2c(n1)OC[C@@H](OCc1ccc(OC(F)(F)F)cc1)C2 [PRETOMANID] | 0.8 (≈ 0.287 µg/mL) | 6.25 (≈ 2.25 µg/mL) | 2580 |
| O=[N+]([O-])c1cn2c(n1)SC[C@@H](OCc1ccc(OC(F)(F)F)cc1)C2 | 0.8 (≈ 0.3 µg/mL) | 25 (≈ 9.38 µg/mL) | 2430 |
| O=[N+]([O-])c1cn2c(n1)OC[C@@H](NCc1ccc(OC(F)(F)F)cc1)C2 | 0.31 (≈ 0.111 µg/mL) | 12.5 (≈ 4.48 µg/mL) | 2870 |
| O=[N+]([O-])c1cn2c(n1)S(=O)(=O)C[C@@H](OCc1ccc(OC(F)(F)F)cc1)C2 | > 100 | 25 (≈ 10.2 µg/mL) |  |
| O=[N+]([O-])c1cn2c(n1)NC[C@@H](OCc1ccc(OC(F)(F)F)cc1)C2 | 0.8 (≈ 0.287 µg/mL) | 125 (≈ 44.8 µg/mL) | 4050 |
| CCCCc1ccc(CN[C@@H]2COc3nc([N+](=O)[O-])cn3C2)cc1 | 0.78 (≈ 0.258 µg/mL) | 50 (≈ 16.5 µg/mL) | 900 |
| O=[N+]([O-])c1cn2c(n1)OC[C@@H](NCc1ccc(OCc3ccc(OC(F)(F)F)cc3)cc1)C2 | 0.16 (≈ 0.0743 µg/mL) | 1.56 (≈ 0.724 µg/mL) | 1230 |
| O=[N+]([O-])c1cn2c(n1)OC[C@@H](NCCCCc1ccc(OC(F)(F)F)cc1)C2 | 0.039 (≈ 0.0156 µg/mL) | 3.13 (≈ 1.25 µg/mL) | 8570 |
